The text below walks through data of ChEMBL document CHEMBL1129079, “Synthesis and antiviral evaluation of certain disubstituted benzimidazole ribonucleosides” (J Med Chem, 1996).

Where only a bound is given, the exact number is not on record here.

The subject of assay [1] is Human betaherpesvirus 5. The assay can be described thus: Antiviral activity against human cytomegalovirus (HCMV) in plaque reduction assay. In kind it is functional, organism-based. The method, boiled down:
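HCMV Towne strain (plaque-purified P0) on HFF monolayers; inoculum ~100 PFU in 0.2 mL; compounds dissolved in overlay medium; plaques counted after staining; IC50 from linear regression of percent inhibition vs log concentration; averages of duplicate or triplicate experiments.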
A general note: In a plaque reduction assay, fewer plaques than in the control indicate reduced infectivity or spread.

The next assay concerns Human alphaherpesvirus 1. Description: Antiviral activity against herpes simplex virus type 1 (HSV-1) was performed by HSV-1 ELISA assays. In kind it is functional, organism-based. The method in brief:
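HSV-1 strain KOS (used in most experiments); ELISA read-out, quadruplicate wells; IC50 from linear regression of percent inhibition against log drug concentration.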

The test system of assay [2] is KB. Description: Inhibitory activity against growth of human epidermoid oral carcinoma KB cell line. In kind it is functional, cell-based. The method in brief: (§1)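 KB cells grown in MEM with Hank's salts plus 10% calf serum; logarithmically growing cells, staining-based growth read-out, quadruplicate assays; IC50 from linear regression of percent inhibition vs log drug concentration.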

Another assay concerns HFF. The assay can be described thus: Cytotoxicity produced in human foreskin fibroblasts (HFF) cells was estimated by visual scoring of cells unaffected by virus infection in the plaque-reduction assay. In kind it is ADME, cell-based. The method, boiled down: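 Uninfected HFF cells in the HCMV plaque-reduction plates, examined at 30-fold magnification; drug-induced cytopathology scored 0–4 on the day of staining for plaque counting.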

Assay [3] relates to Human betaherpesvirus 5. The assay can be described thus: Antiviral activity against human cytomegalo virus (HCMV) in yield reduction assay. In kind it is functional.
Assay [4] has as its system Human betaherpesvirus 5. The assay can be described thus: Antiviral activity against human cytomegalovirus (HCMV) in yield reduction assay. In kind it is functional.
Assay [5] relates to KB. The assay can be described thus: Inhibitory activity against growth of KB cell. In kind it is functional, cell-based. The settings on record: Homo sapiens. The method, boiled down:
as §1

For orientation: IC50 means the concentration needed to halve the response being measured. Turning to `OC[C@H]1O[C@@H](n2c(=S)[nH]c3ccc(Cl)cc32)[C@H](O)[C@@H]1O`, the IC50 in the assay with Human betaherpesvirus 5 [1], in the assay on Human alphaherpesvirus 1, with KB [2] and in the assay with HFF was greater than 100 µM throughout.
Take `O=[N+]([O-])c1ccc2[nH]c(Cl)nc2c1`: the IC50 in the assay with Human betaherpesvirus 5 [1] is 6 µM; with Human alphaherpesvirus 1, 21 µM; in the assay on HFF it was 20 µM.
By IC90 is commonly meant the concentration needed for an effect of 90%. Higher therefore signals a need for much substance. For `OC[C@H]1O[C@@H](n2c(Cl)nc3cc(Cl)c(Cl)cc32)[C@H](O)[C@@H]1O`, 2.8 µM corresponded to half-maximal inhibition in the assay with Human betaherpesvirus 5 [1] (IC50). This compound came in with an IC90 in the assay on Human betaherpesvirus 5 [3] of 1.3 µM.
On to `Nc1ccc2nc(Cl)n(C3O[C@H](CO)[C@@H](O)[C@H]3O)c2c1` (stereo partly specified), for which the figures for the IC50 in the assay on Human betaherpesvirus 5 [1], in the assay with Human alphaherpesvirus 1 and with HFF were greater than 100 µM, greater than 100 µM and greater than 300 µM, respectively.
Regarding `CSc1nc2ccc(Cl)cc2n1C1O[C@H](CO)[C@@H](O)[C@H]1O` (stereo partly specified), the results for the IC50 in the assay with Human betaherpesvirus 5 [1], with Human alphaherpesvirus 1 and in the assay with HFF were greater than 100 µM, less than 100 µM and greater than 100 µM, respectively.
Take `OC[C@H]1OC(n2c(Cl)nc3ccc(Cl)cc32)[C@H](O)[C@@H]1O` (stereo partly specified): the 50% inhibitory concentration (IC50) with Human betaherpesvirus 5 [1] was 58 µM; with Human alphaherpesvirus 1 it was greater than 100 µM; in the assay with HFF, greater than 100 µM. In the assay with Human betaherpesvirus 5 [4], it took 52 µM to reach the 90% level (IC90).
Turning to `OC[C@H]1OC(n2c(Cl)nc3cc(Cl)ccc32)[C@H](O)[C@@H]1O` (stereo partly specified), the IC50 with Human betaherpesvirus 5 [1] was 150 µM; with Human alphaherpesvirus 1, greater than 100 µM; with HFF it was greater than 100 µM. The compound also came in with an IC90 in the assay with Human betaherpesvirus 5 [4] of 100 µM.
Take `Nc1ccc2c(c1)nc(Cl)n2C1O[C@H](CO)[C@@H](O)[C@H]1O` (stereo partly specified): the IC50 with Human betaherpesvirus 5 [1] and in the assay on HFF was greater than 300 µM throughout.
With `OC[C@H]1OC(n2c(SCc3ccccc3)nc3ccc(Cl)cc32)[C@H](O)[C@@H]1O` (stereo partly specified), the 50% inhibitory concentration (IC50) in the assay on Human betaherpesvirus 5 [1], with Human alphaherpesvirus 1 and with HFF was greater than 100 µM in each case.
For the compound `COc1nc2ccc(Cl)cc2n1C1O[C@H](CO)[C@@H](O)[C@H]1O` (stereo partly specified), the half-maximal inhibitory concentration (IC50) in the assay on Human betaherpesvirus 5 [1], with Human alphaherpesvirus 1, with KB [2] and with HFF was greater than 100 µM each time.
Regarding `OC[C@H]1O[C@@H](n2cnc3cc(Cl)c(Cl)cc32)[C@H](O)[C@@H]1O` [DICHLORORIBOBENZIMIDAZOLE], the 90% effect level with Human betaherpesvirus 5 [4] (IC90) was put at 19 µM.
As to `Nc1nc2c(ncn2COC(CO)CO)c(=O)[nH]1` [GANCICLOVIR], the IC50 in the assay on HFF and in the assay with KB [5] was greater than 100 µM in each case. Also, the IC90 with Human betaherpesvirus 5 [3] was found to be 1.6 µM.
